Bioassay records: PubChem BioAssay, Broad Institute
The list is not random: actives were taken first. Their share in the collection is about 3.5%.
Wnt bcat act: Wnt/beta-catenin pathway activators, primary screen, cell-based, plate reader, single point | 300,000 compounds, 1.2% hits | activation, % at 9.35 µM | AID 743398, 2014 | Wnt/beta-catenin reporter cell assay, activator; in the data active = activation above about 30%, passing the limit was not always enough;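 also: 0% = neutral control wells and 100% = positive control wells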
ERAP1 inh: human ERAP1 aminopeptidase inhibitors, primary screen, biochemical, single point, plate reader; Endoplasmic reticulum aminopeptidase 1 (Homo sapiens), Q9NZ08; recombinant ERAP1, Leu-AMC fluorescence, 60 min; inhibition, % at 10.7 µM; 340,000 compounds, 0.15% hits; AID 652197, 2013;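 active = mean replicate inhibition of at least 30%, or all replicates individually reaching that 30% level; inactive = mean below 30% and not every replicate reaching it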;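 also: 0% = neutral control wells and 100% = L-leucinethiol positive control wells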
Target sequence (Q9NZ08 whole entry, looked up): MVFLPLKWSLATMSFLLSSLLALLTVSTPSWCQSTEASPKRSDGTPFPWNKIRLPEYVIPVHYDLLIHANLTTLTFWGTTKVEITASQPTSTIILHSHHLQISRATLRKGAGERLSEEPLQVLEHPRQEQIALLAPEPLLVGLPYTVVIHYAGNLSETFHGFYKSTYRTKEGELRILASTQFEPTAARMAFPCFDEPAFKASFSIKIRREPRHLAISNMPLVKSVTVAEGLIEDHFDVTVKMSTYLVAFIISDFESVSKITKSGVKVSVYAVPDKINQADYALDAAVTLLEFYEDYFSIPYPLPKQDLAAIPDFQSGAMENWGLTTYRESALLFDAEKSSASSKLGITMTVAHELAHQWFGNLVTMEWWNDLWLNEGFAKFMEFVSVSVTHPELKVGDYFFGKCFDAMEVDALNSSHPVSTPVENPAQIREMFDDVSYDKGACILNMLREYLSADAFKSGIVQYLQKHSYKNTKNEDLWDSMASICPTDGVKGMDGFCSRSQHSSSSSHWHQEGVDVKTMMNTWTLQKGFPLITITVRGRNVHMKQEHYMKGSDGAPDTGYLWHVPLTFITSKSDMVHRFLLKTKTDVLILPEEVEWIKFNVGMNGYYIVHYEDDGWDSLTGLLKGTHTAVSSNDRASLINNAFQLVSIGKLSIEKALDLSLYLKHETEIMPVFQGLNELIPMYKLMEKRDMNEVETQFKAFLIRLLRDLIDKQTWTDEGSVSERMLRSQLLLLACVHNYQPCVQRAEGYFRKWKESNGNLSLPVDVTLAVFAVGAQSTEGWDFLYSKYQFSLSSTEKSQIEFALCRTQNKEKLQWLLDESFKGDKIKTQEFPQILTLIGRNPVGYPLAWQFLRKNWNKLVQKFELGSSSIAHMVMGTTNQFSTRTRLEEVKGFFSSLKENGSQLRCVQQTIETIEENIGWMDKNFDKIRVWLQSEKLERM
Cneo AK release: Cryptococcus neoformans cell lysis inducers, primary screen, AK release luminescence, single concentration | C. neoformans lysis, adenylate kinase release luminescence, 4 h; normalised: neutral wells 0, clomiphene wells 100 | lysis activity, % at 15 µM | 360,000 compounds, 0.2% hits | AID 651654, 2012;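 active = mean lysis activity across replicates of at least 80%, whatever share of replicates individually reach that level; inactive = mean lysis activity below 80%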
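Assay system: C. neoformans cells. Amount: yeast cell density of 5 × 10^6 cells/mL. Technique: AK luminescence. Buffer or medium: YPD. Times: static 4 h at 37 °C with compound, 1 h detection. Dosing: single-point compound dose. Read-out: lysis from increased AK signal.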
MITF act: activators of MITF-driven TRPM1 promoter reporter, primary screen, cell-based, SK-MEL-5, luciferase, single point. activation, % at 12.5 µM. SK-MEL-5 TRPM1-promoter luciferase, 24 h; % of positive control, neutral wells = 0. 300,000 compounds, 0.75% hits;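 active = mean activation of at least 80% with every replicate also reaching 80%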;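 also: 0% = neutral control wells and 100% = parthenolide positive control wells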
HIV Env fusion: inhibitors of HIV-1 Env-driven cell-cell fusion, primary screen, HeLa-JRFL effector, CEM21 target cells, luciferase; inhibition, % at 12.3 µM; 360,000 compounds, 1.1% hits; AID 651610, 2012;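 active = mean replicate inhibition score of at least 50 and every replicate individually at or above 50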;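 also: 0% = plate neutral controls and 100% = maraviroc near 300 nM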
esBAF inh: Bmi1 luciferase reporter increase in mESCs, primary screen, esBAF inhibitor project, mouse ES cells, Bmi1 luciferase knock-in, single point; 24 h; 100% = twice the neutral-well signal; reporter increase, % at 12.5 µM; 350,000 compounds, 2% hits; in the data active = activation above about 40%;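 also: 0% = median of the plate's neutral control wells and 100% = double that signal; a rise in the Bmi1 reporter signal indicates esBAF inhibition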
An asterisk follows results filed as active; [ ] = remark or other dose.

For C[C@@H]1CCCCO[C@@H](CN(C)C(=O)Nc2ccc3c(c2)OCO3)[C@H](C)CN([C@H](C)CO)C(=O)c2cc(NC(=O)Nc3ccc(F)cc3)ccc2O1 the results were ERAP1 inh -2.3, Cneo AK release 1.3, HIV Env fusion -23.6[16.7 µM] and esBAF inh 2.1.
For COC(=O)C1=C(C)N(Cc2cccc(C(F)(F)F)c2)C(=NCc2ccc(OC)cc2)NC1c1ccccc1 (stereo unspecified) the results were Wnt bcat act -24.5, ERAP1 inh 0.8 and HIV Env fusion 55.1*.
Screening Cc1ccc(NC(=O)C(=O)c2ccc(C)cc2)cc1 returned Wnt bcat act inconclusive, ERAP1 inh -5.5, Cneo AK release -1.5, MITF act 64.8, HIV Env fusion -137.3 and esBAF inh 75.5*.
CC(C)CCC(O)(c1ccccc1)C(CN1CCOCC1)c1ccccc1 (stereo unspecified) was read as Wnt bcat act -1.8, ERAP1 inh -1.8, Cneo AK release 1.9, MITF act -3.9, HIV Env fusion 34.8 and esBAF inh -1.4.
Screening Cc1noc(N)c1C(=O)Nc1ccc(C(C)(C)C)cc1 returned Wnt bcat act 50.5*, Cneo AK release -15.9, MITF act 85.7* and HIV Env fusion -85.3.
For COc1ccc(CCNc2ncccc2C#N)cc1OC the results were Wnt bcat act 19.0, ERAP1 inh -4.0, Cneo AK release -1.0, MITF act 75.0, HIV Env fusion -22.4 and esBAF inh 54.2*.
O=C(CSc1nccn(-c2ccc3c(c2)OCCO3)c1=O)Nc1ccccc1 was read as Wnt bcat act 4.2, ERAP1 inh 5.0, MITF act 17.9, HIV Env fusion -40.6 and esBAF inh 49.3*.
`C[C@@]12C(=O)N(c3cccc(Cl)c3)C(=O)N1[C@H](c1ccc(Cl)cc1)[C@@H]1C(=O)N(C3CCCCC3)C(=O)[C@@H]12` gave Wnt bcat act -4.0, Cneo AK release -0.4, MITF act 3.5, HIV Env fusion 102.8* and esBAF inh -4.7.
For O=C(COn1nnc2ccccc21)NCC1CCCCC1 the results were Wnt bcat act 35.6*, Cneo AK release 0.7, HIV Env fusion -35.4 and esBAF inh 53.2*.
Screening CC1CCc2c(sc(NC(=O)c3cccs3)c2C(=O)O)C1 (stereo unspecified) returned Wnt bcat act 19.2, ERAP1 inh 3.8, MITF act 12.0 and HIV Env fusion 11.3.
For O=C1N[C@@H](c2ccccc2)COCc2cn(nn2)CC[C@@H]1Cc1ccccc1 the results were ERAP1 inh -0.6, Cneo AK release 0.9 and HIV Env fusion 7.3[16.7 µM].
Screening O=C(CSc1nnc(-c2cccc(F)c2)o1)N1CCCC1 returned Wnt bcat act 12.3, ERAP1 inh -1.2, Cneo AK release -1.2, MITF act 44.9, HIV Env fusion -19.6 and esBAF inh 44.0*.
`COc1ccc(NC(=O)Nc2cccc(OC)c2)cc1` gave Wnt bcat act inconclusive, Cneo AK release -4.5, MITF act 96.5*, HIV Env fusion -62.5 and esBAF inh 37.5.
Screening COc1ccc(C(=O)NCCC2=CCCCC2)cc1OC1CCN(C(C)C)CC1 returned Wnt bcat act 15.9, ERAP1 inh 1.1, Cneo AK release -0.4, MITF act 27.1, HIV Env fusion -2.6 and esBAF inh 60.3*.
Screening O=C1[C@H](Cc2ccccc2)NCC=CC[C@@H](c2ccco2)N1Cc1ccccc1 returned Wnt bcat act -0.7, Cneo AK release -2.0, MITF act -3.8, HIV Env fusion 33.3 and esBAF inh 1.5.
CO[C@H]1CN(C)C(=O)c2cc(NC(=O)Cc3ccccc3)ccc2OC[C@H](C)N(C(C)=O)C[C@@H]1C was read as ERAP1 inh -1.4, Cneo AK release 0.8, HIV Env fusion -13.2[16.7 µM] and esBAF inh 1.4.
`CO[C@H]1CN(C)C(=O)c2cc(NS(=O)(=O)c3ccc(C)cc3)ccc2OC[C@H](C)N(C(=O)NC(C)C)C[C@@H]1C` gave Cneo AK release -1.6, HIV Env fusion 7.5[16.7 µM] and esBAF inh 2.1.
`COc1ccc(CCNc2ccc(C(CC(N)=O)NC(=O)c3ccc(Br)cc3)cc2[N+](=O)[O-])cc1` (stereo unspecified) gave Wnt bcat act -3.7, ERAP1 inh 0.4, Cneo AK release -2.5, MITF act -2.4, HIV Env fusion 9.7 and esBAF inh 3.4.
Screening COc1ccc(NC(=S)Nc2ccccn2)c(OC)c1 returned Wnt bcat act 54.9*, Cneo AK release 5.6, HIV Env fusion -243.8 and esBAF inh 69.1*.
`N/C(=N\OC(=O)c1ccc(F)cc1)c1ccc(Br)cc1` gave Wnt bcat act 44.2*, ERAP1 inh 3.0, Cneo AK release -2.1, MITF act 65.6, HIV Env fusion -26.4 and esBAF inh 56.2*.
CCOc1cccc(C(=O)Nc2cccc(C(C)=O)c2)c1 was read as Wnt bcat act 14.9, Cneo AK release 2.1, MITF act 9.5, HIV Env fusion -26.2 and esBAF inh -9.1.
`CCOc1ccc(-c2nnc(SCC(=O)Nc3ccc4c(c3)c3ccccc3n4CC)n2N)cc1` gave Wnt bcat act -14.1, Cneo AK release -1.1, MITF act -76.6, HIV Env fusion -224.3 and esBAF inh -1.0.
Screening c1c2c(cc3sc(N4CCOCC4)nc13)OCO2 returned Cneo AK release 0.1, HIV Env fusion -146.9 and esBAF inh -21.8.
`CCCC(=O)Nc1ccc2c(c1)OC[C@H](C)N(CC1CCCC1)C[C@H](C)[C@H](OC)CN(C)C2=O` gave ERAP1 inh -4.6, Cneo AK release -0.6, HIV Env fusion -6.4[16.7 µM] and esBAF inh -2.5.
For COc1ccc(NC(=O)CC2C(=O)N(C)C(=S)N2Cc2ccc3c(c2)OCO3)cc1 (stereo unspecified) the results were Wnt bcat act 35.4*, MITF act 2.9, HIV Env fusion -21.2 and esBAF inh -1.4.
Cc1ccc(S(=O)(=O)N[C@H]2CC[C@@H](CCn3cc(C4CCCC4)nn3)O[C@@H]2CO)cc1 was read as ERAP1 inh 1.1, Cneo AK release -1.7, HIV Env fusion 13.9[16.7 µM] and esBAF inh 1.0.
Screening Cc1ccc(C(=O)/C=C/Nc2ccccc2C(N)=O)cc1 returned Wnt bcat act 38.6*, Cneo AK release -5.3, MITF act 0.9, HIV Env fusion inactive and esBAF inh -1.5.
COCC(=O)N1C[C@@H](C)[C@H](OC)CN(C)C(=O)c2ccc(NC(=O)Nc3ccccc3)cc2OC[C@@H]1C was read as ERAP1 inh 1.4 and HIV Env fusion 21.0[16.7 µM].
Screening CN(Cc1cc(-c2ccccc2)on1)C(=O)c1cc(COc2c(F)cccc2F)on1 returned Wnt bcat act 1.5, ERAP1 inh -0.8, Cneo AK release 2.5, MITF act 50.4, HIV Env fusion -2.5 and esBAF inh 54.1*.
`COc1ccc(N=NC2=C(O)CC(C)(C)CC2=O)cc1` gave Wnt bcat act 25.6, Cneo AK release -3.7, MITF act 69.4, HIV Env fusion -11.3 and esBAF inh 1.5.
